Source: PubChem BioAssay
NR2E3 ag-1 – NR2E3 (human) agonism; GST-NR2E3/biotin-RetCOR TR-FRET, 1536-well; inhibition of corepressor binding, % at 4.78 µM; hit rate 0.12% among 320,000;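 active = percent inhibition above the cutoff of mean plus 3 SD of all tested compounds, set per screening campaign, cut at about 20% in these data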;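 note: 0% = DMSO wells and 100% = biotin wells as full block of FRET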
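Test system: GST-NR2E3 and biotin-RetCOR proteins | Quantity: 1.35 nM GST-tagged NR2E3 final | Medium: Tris pH 7.5 | Also added: 7 nM biotin-RetCOR | Dosing: Compound at 4.8 µM, single dose | Timing: 5 h at 4 °C | Detection: Time-resolved FRET | Read-out basis: Percent inhibition | Benchmarks: Biotin wells as high control, 0.6% DMSO wells as low control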
PG9 binder – PG9 antibody binding by small molecule | TR-FRET gp120-PG9 antibody binding | inhibition, % at 6.7 µM | hit rate 0.43% among 360,000 | AID 624416; in the data active = inhibition above about 8.5%
Rev-erbA mod – Rev-erb alpha (human) modulation; activity, % at 10 µM; Rev-erbα–FITC-DNA binding, fluorescence polarization, 90 min; P20393; hit rate 0.79% among 370,000;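 active = activity above about 14%, limit read from the data; passing the limit was not always enough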;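 note: 0% = DMSO wells with 35 nM protein and 100% = DMSO wells with 750 nM protein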
Target sequence (P20393 whole entry, looked up): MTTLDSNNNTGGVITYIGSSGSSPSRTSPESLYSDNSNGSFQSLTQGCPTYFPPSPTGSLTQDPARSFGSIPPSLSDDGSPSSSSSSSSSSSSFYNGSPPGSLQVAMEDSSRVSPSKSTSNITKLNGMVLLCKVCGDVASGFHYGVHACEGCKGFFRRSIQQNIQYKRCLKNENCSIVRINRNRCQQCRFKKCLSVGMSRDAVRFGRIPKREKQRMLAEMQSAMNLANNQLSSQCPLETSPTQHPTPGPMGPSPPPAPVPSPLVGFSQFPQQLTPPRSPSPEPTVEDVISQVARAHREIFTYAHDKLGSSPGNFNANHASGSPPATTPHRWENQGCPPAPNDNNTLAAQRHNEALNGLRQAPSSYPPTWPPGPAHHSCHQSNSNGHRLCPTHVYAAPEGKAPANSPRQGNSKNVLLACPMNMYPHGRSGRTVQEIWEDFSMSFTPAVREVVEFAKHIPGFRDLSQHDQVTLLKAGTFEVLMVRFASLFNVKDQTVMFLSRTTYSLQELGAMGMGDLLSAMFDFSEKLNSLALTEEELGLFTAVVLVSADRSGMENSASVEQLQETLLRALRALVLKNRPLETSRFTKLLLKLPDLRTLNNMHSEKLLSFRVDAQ
NR2E3 ag-2 – human photoreceptor-specific nuclear receptor agonism; Q9Y5X4; inhibition of corepressor binding, % at 3.98 µM; hit rate 0.35% among 360,000; CHO-S Gal4-NCOR/VP16-NR2E3 two-hybrid, luciferase;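 active = inhibition above the mean of all tested compounds plus 3 SD, cut at about 70% in these data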;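 note: 0% = DMSO with NR2E3 transfected cells and 100% = cells lacking NR2E3 construct; higher means lower luciferase signal from less NR2E3 corepressor binding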
Rev-erbA confirm – confirmation of modulators of human Rev-erb alpha DNA binding; shares compounds with Rev-erbA mod; Rev-erb alpha FITC-DNA binding, fluorescence polarization, 90 min; activation, % at 25 µM; hit rate 61% among 3,000; AID 1259319;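 active = activation at or above a set limit, or at least 3 SD above the negative control mean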;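 note: 0% = 35 nM protein with DMSO and 100% = 750 nM protein high control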
RORg DNA counter – RORgamma DNA-binding activity, dose-response counter-screen; IC50, µM; AID 1259320; shares compounds with Rev-erbA mod; purified RORgamma protein-FITC-DNA binding, fluorescence polarization; hit rate 8% among 910;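 active = Compounds whose fitted half-maximal concentration for disrupting protein-DNA binding is below 10 micromolar; the record names Rev-erb in its text, so the target is in doubt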
* hit, by the source's call; i = inactive; . = not tested or not shown. Most compounds without a hit are left out; they make up all but 1.4% or so of the library.

SMILES	NR2E3 ag-1	PG9 binder	Rev-erbA mod	NR2E3 ag-2	Rev-erbA confirm	others
CCN(CC)CCCNc1ccc2ncn3c4ccc(O)cc4c(=O)c1c23	.	-19.4	91.5*	34.1	50.4*
N#CCCN1CCCc2cc(N=Nc3ccc(C(F)(F)F)cc3)ccc21	-0.7	-1.0	17.5*	-33.5	21.9*
O=C(NN1C(=O)/C(=C/c2ccc(O)cc2)SC1=S)c1cccc(O)c1	2.5	-2.8	27.2*	-21.3	15.6
O=C(NCC1CCCO1)c1nn2c(C(F)(F)F)cc(-c3cc(Br)cs3)nc2c1Br (stereo unspecified)	0.3	0.2	22.9*	-22.3	-4.1
OC(c1cc(F)cc(Cl)c1)c1ncc(-c2ccc3ccccc3c2)[nH]1 (stereo unspecified)	.	-0.1	14.1*	21.9	-4.2
COCCNc1nc(NCc2ccccc2OC)c2sccc2n1	.	-0.7	3.4	14.6	.
O=C(Nc1ccc(F)cc1)Nc1ccc(Oc2ncnc3cc(Cl)ccc23)nc1	1.2	0.5	51.3*	1.5	8.3
CCCCN(C)S(=O)(=O)c1ccc(C(=O)N=c2sc3cc(NC(C)=O)ccc3n2C)cc1	-1.1	3.1	42.0*	-0.1	14.0
CCN(CC)c1ccc(-c2c(C#N)c(N)nc(OC)c2C#N)cc1	1.7	2.8	177.6*	22.2	136.7*	RORg DNA counter=>40
CC(=O)c1ccc(S(=O)(=O)Nc2cc3c(cc2C(C)=O)OCO3)cc1	1.7	0.5	-1.2	-5.0	.
CN(C)c1nc(-c2cccnc2)nc(-c2ccccc2)c1C#N	.	-2.2	36.9*	-11.8	29.5*	RORg DNA counter=>40
Cc1cc(=O)[nH]c(N/N=C/c2c(C)nn(-c3ccc(F)cc3)c2Cl)n1	4.7	-1.7	6.4	-6.6	.
CCOC(=O)C1Nc2c(F)cc(C)cc2C2c3ccccc3CC12 (stereo unspecified)	0.5	-2.6	108.9*	14.6	44.0*
O=C(NCc1ccccc1)c1cc(-c2ccncc2)nc2ccc(S(=O)(=O)N3CCOCC3)cc12	3.9	-0.6	-15.3	1.8	.
COCc1cc(C)n(CC(=O)Nc2ccccc2OC)c(=O)c1C#N	-0.8	-1.8	1.8	-16.2	.
C/C(N)=C(/C#N)C(=O)CSc1cc(C)c2cc(C)cc(C)c2n1	1.6	2.0	50.2*	-5.4	27.5*
COc1ccc(-c2oc3ccccc3c(=O)c2OC(=O)c2ccc(C)cc2)cc1	-1.1	0.0	21.6*	7.2	35.5*	RORg DNA counter=>40
Cc1ccc(S(=O)(=O)N2CCCC2C(=O)N2CCN(c3ccccc3)CC2)cc1 (stereo unspecified)	.	.	5.5	.	.
Cc1nc(C)c(-c2ccc(SCC(=O)Nc3cccc(Cl)c3)nn2)s1	-12.8	-13.7	24.3*	-37.9	10.4
Nc1ccn([C@@H]2O[C@H](CO)[C@@H](O)[C@@H]2O)c(=O)n1	-1.7	-1.4	1.3	-22.7	.
N#Cc1cc2c(nc1SCC(=O)Nc1sc3c(c1C#N)CCC3)CCCC2	1.3	-1.4	3.3	-18.1	.
O=C(c1cccc(C(F)(F)F)c1)N1CC[C@H]2[C@H](CCCN2Cc2ccccc2)C1	.	.	-0.9	.	.
Cc1c(/C(O)=C2/C(=O)C(=O)N(CCN3CCOCC3)C2c2cccs2)cnn1-c1ccccc1 (stereo unspecified)	6.1	4.9	21.2*	15.9	25.6*
CCOC(=O)c1c(-c2cccs2)csc1NC(=O)c1ccncc1	-5.5	-3.2	29.3*	-25.7	28.2*
COc1ccc(NC(=S)N(CCCN2CCOCC2)Cc2ccco2)cc1	-1.4	-1.0	5.0	-7.4	.
SMILES	NR2E3 ag-1	PG9 binder	Rev-erbA mod	NR2E3 ag-2	Rev-erbA confirm	others
Cn1c(=O)cc(-c2ccccc2)c2ccccc21	3.6	0.3	3.3	5.2	.
COc1ccc(NC(=O)N2CCN(c3cccc(C(F)(F)F)c3)CC2)cc1	2.1	2.3	-1.1	24.2	.
Cc1ccc(S(=O)(=O)N2CCCC(C(=O)NCCN3CCC(Cc4ccccc4)CC3)C2)cc1 (stereo unspecified)	.	.	-6.8	.	.
Nc1ccc2ccccc2c1N=Nc1ccccc1	.	-3.4	23.1*	-24.2	27.1*
COc1ccc(-n2c3c(cc(C(=O)NCC(=O)c4ccccc4)c2=O)C(=O)CC(C)(C)C3)cc1	0.6	0.1	18.8*	2.1	8.4
C[C@H](O)[C@@H]1CN2CCc3c([nH]c4c(-c5ccc6c(c5)OCO6)cccc34)[C@@H]2C[C@@H]1N(C)C(=O)c1ccco1	.	.	8.8	.	.
C[C@H]1[C@@H](NCc2cccs2)CC[C@@]23CCCN2C(=O)CCC[C@@H]13	.	.	-1.5	.	.
COc1ccc(CCNc2ncnc3[nH]ncc23)cc1OC	-0.6	0.9	2.1	-21.3	.
CCCN(CCC)Cc1c(C(=O)N/N=C/c2ccc(C)o2)nnn1-c1nonc1N	2.4	2.1	30.6*	-14.1	8.0
NC(=O)COc1ccc(/C=N\NC(=O)c2ccc(-c3ccccc3)cc2)cc1	0.2	1.9	35.1*	-4.2	20.5*
CCN(CC)C(=O)CC[C@@H]1CC[C@]2(CCCN(Cc3ccccc3)C2)O1	.	.	-0.6	.	.
Cn1c2ccccc2c2cc(C(=O)OCC(=O)N3CC(=O)Nc4ccccc43)sc21	2.5	2.0	73.8*	-14.1	62.0*
O=C(NCc1ccc(F)cc1)c1c(O)c2cccc3c2n(c1=O)CCC3	3.1	1.2	37.2*	-11.5	10.5
CCOC(=O)N1CCN(C(=O)c2oc3ccc(S(=O)(=O)N4CCCCC4)cc3c2C)CC1	-2.5	-2.4	-3.8	20.4	.
O=C(CNC(=O)c1ccccc1)NCCCSc1ccccc1	.	0.1	1.0	-14.8	.
COc1cc(-c2nn3c(COc4ccccc4)nnc3s2)cc(OC)c1OC	3.3	4.0	44.5*	-15.9	43.6*	RORg DNA counter=i
Cc1ccc(C)c2nc(SCC(=O)NCc3cccs3)c(C#N)cc12	3.8	1.1	-4.3	4.7	.
CCc1ccc(NC(=O)CNC(=O)c2nn(-c3ccc(OC)cc3)c(=O)c3ccccc23)cc1	0.9	3.0	17.5	3.1	.
FC(F)(F)c1cccc(N2CCN(C3=Nc4ccccc4Sc4ccccc43)CC2)c1	.	.	3.9	.	.
Fc1ccc(-c2nc3ccccc3c3nc4ccccc4n23)cc1	-1.1	0.7	26.2*	-11.3	19.4*
Cc1ccc(CNC[C@@]23CO[C@H](c4ccc(Cl)cc4)N2[C@@H](c2ccc(Cl)cc2)SC3)o1	.	.	4.7	.	.
Cc1nc(N2CCN(S(=O)(=O)c3ccccc3)CC2)c2cc(-c3ccccc3)sc2n1	-0.4	-0.2	43.7*	-28.7	27.7*
COc1ccc(-c2c(C)nc(N)nc2-c2ccc(OCc3ccc(C)cc3)cc2O)cc1OC	1.2	-1.9	123.5*	5.4	84.8*	RORg DNA counter=>40
COc1ccc(CC(=O)NCc2nn(-c3ccccc3)nc2C)cc1OC	1.9	-0.5	-0.6	-15.8	.
CN1C(=O)c2cc(NC(=O)Nc3ccccc3)ccc2OC[C@H]2O[C@@H](CC(=O)NCc3ccc(-c4ccccc4)cc3)CC[C@@H]21	.	.	21.1	.	.
